According to ChEMBL document CHEMBL1772968, “Comparing micellar, hemolytic, and antibacterial properties of di- and tricarboxyl dendritic amphiphiles” (Bioorg Med Chem, 2011):
In brackets after ≈: the same amount, converted by molar mass.

How the values were obtained:
Staphylococcus aureus [1] = test: Antibacterial activity against Staphylococcus aureus by broth microdilution method; format: functional
Staphylococcus aureus [2] = test: Antibacterial activity against methicillin-resistant Staphylococcus aureus by broth microdilution method; format: functional
Staphylococcus aureus [3] = test: Antibacterial activity against methicillin-resistant Staphylococcus aureus 523000 by broth microdilution method; format: functional
Outline: (§1)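 MIC (defined as MIC99) determined by broth microdilution in 0.1-strength brain heart infusion broth. Cultures were diluted in growth medium to an inoculum of about 10^5 CFU/mL. Stocks of the amphiphiles were made in aqueous triethanolamine (5% w/v). Vancomycin stock was 500 mg/L in sterile water. Measurements were done in duplicate. Lines 1-6 are recent patient MRSA isolates.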

Staphylococcus aureus [4] = test: Antibacterial activity against methicillin-resistant Staphylococcus aureus 34864 by broth microdilution method; format: functional; outline: as §1
Staphylococcus aureus [5] = test: Antibacterial activity against methicillin-resistant Staphylococcus aureus ATCC 43330 by broth microdilution method; format: functional; outline: as §1
[6] = Critical micelle concentration of the compound in full-strength brain heart infusion broth by dye-covered glass-bead release; details: pH 7.4
Staphylococcus aureus [7] = test: Antibacterial activity against methicillin-resistant Staphylococcus aureus 522870 by broth microdilution method; format: functional; outline: as §1
Staphylococcus aureus [8] = test: Antibacterial activity against methicillin-resistant Staphylococcus aureus 34380 by broth microdilution method; format: functional; outline: as §1
Staphylococcus aureus [9] = test: Antibacterial activity against methicillin-resistant Staphylococcus aureus 36361 by broth microdilution method; format: functional; outline: as §1
Staphylococcus aureus [10] = test: Antibacterial activity against Staphylococcus aureus ATCC 6358 by broth microdilution method; format: functional
Outline: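 Log-phase cultures diluted and tested by broth microdilution in 0.1-strength brain heart infusion broth at about 10^5 CFU/mL inoculum. Amphiphile stocks were 12,500 µg/mL in 5% w/v aqueous triethanolamine. MIC was taken as MIC99 and run in duplicate.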

[11] = Cytotoxicity in sheep RBC assessed as hemolysis after 15 mins by microplate reader; format: cell-based, Ovis aries; details: erythrocyte, 0.25 h
Outline: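 Washed defibrinated sheep red cells (1.1 × 10^7 cells/mL) in PBS pH 7.4, or in full-strength BHIB, were mixed 1:1 with compound diluted from 5% triethanolamine stock. Incubation was 15 min at 37 °C, then cells were pelleted at 5000g for 20 min. Supernatant A540 was read against 0.1% Triton X-100 (complete lysis). EC10 was the lowest concentration giving 10% lysis, in duplicate.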

Staphylococcus aureus [12] = test: Antibacterial activity against methicillin-resistant Staphylococcus aureus 53016 by broth microdilution method; format: functional; outline: as §1

Row | Compound | MIC (Staphylococcus aureus [1]) [µg/mL] | MIC (Staphylococcus aureus [2]) [µg/mL] | MIC (Staphylococcus aureus [3]) [µg/mL] | MIC (Staphylococcus aureus [4]) [µg/mL] | MIC (Staphylococcus aureus [5]) [µg/mL] | CMC [6] [µg/mL] | MIC (Staphylococcus aureus [7]) [µg/mL] | MIC (Staphylococcus aureus [8]) [µg/mL] | MIC (Staphylococcus aureus [9]) [µg/mL] | MIC (Staphylococcus aureus [10]) [µg/mL] | EC10 [11] [µg/mL] | MIC (Staphylococcus aureus [12]) [µg/mL]
1 | CCCCCCCCCCCCCCCC(=O)O [PALMITIC ACID] | > 250 | 250 (≈ 975 µM) |  |  |  |  |  |  |  |  |  | 
2 | CCCCCCCCCC(=O)O [DECANOIC ACID] | 250 (≈ 1450 µM) | > 250 |  |  |  |  |  |  |  |  |  | 
3 | CCCCCCCCCCCCCCCCCCCCC(=O)NC(C)(CCC(=O)O)CCC(=O)O |  |  | 3.6 (≈ 7.23 µM) | 3.6 (≈ 7.23 µM) | 2.2 (≈ 4.42 µM) | 9 | 5.3 (≈ 10.6 µM) | 3.6 (≈ 7.23 µM) | 3.6 (≈ 7.23 µM) | 2.2 (≈ 4.42 µM) | 7.8 | 3.6 (≈ 7.23 µM)
4 | CCCCCCCCCCCC(=O)O [DODECANOATE] | 250 (≈ 1250 µM) | > 250 |  |  |  |  |  |  |  |  |  | 
5 | CCCCCCCCCCCCCCCCCCCCC(=O)NC(CCC(=O)O)(CCC(=O)O)CCC(=O)O |  |  | 28 (≈ 50.4 µM) | 23 (≈ 41.4 µM) | 45 (≈ 81 µM) | 18 | 57 (≈ 103 µM) | 28 (≈ 50.4 µM) | 57 (≈ 103 µM) | 54 (≈ 97.2 µM) | 31 | 28 (≈ 50.4 µM)
6 | CCCCCCCCCCCCCCCCCCCCCCC(=O)NC(CCC(=O)O)(CCC(=O)O)CCC(=O)O |  |  | 14 (≈ 24 µM) | 7 (≈ 12 µM) | 4.5 (≈ 7.71 µM) | 18 | 14 (≈ 24 µM) | 7 (≈ 12 µM) | 14 (≈ 24 µM) | 54 (≈ 92.5 µM) | 31 | 7 (≈ 12 µM)
7 | CCCCCCCCCCCCCCCCCCCCCCCOC(=O)NC(CCC(=O)O)(CCC(=O)O)CCC(=O)O |  |  | 7 (≈ 11.4 µM) | 3.6 (≈ 5.86 µM) | 4.5 (≈ 7.33 µM) | 18 | 11 (≈ 17.9 µM) | 5.3 (≈ 8.63 µM) | 14 (≈ 22.8 µM) | 23 (≈ 37.5 µM) | 63 | 3.6 (≈ 5.86 µM)
8 | CCCCCCCCCCCCCCCCCCCCCOC(=O)NC(CCC(=O)O)(CCC(=O)O)CCC(=O)O |  |  | 7 (≈ 11.9 µM) | 7 (≈ 11.9 µM) | 4.5 (≈ 7.68 µM) | 18 | 7 (≈ 11.9 µM) | 5.3 (≈ 9.05 µM) | 14 (≈ 23.9 µM) | 27 (≈ 46.1 µM) | 31 | 7 (≈ 11.9 µM)
9 | CN[C@H](CC(C)C)C(=O)N[C@H]1C(=O)N[C@@H](CC(N)=O)C(=O)N[C@H]2C(=O)N[C@H]3C(=O)N[C@H](C(=O)N[C@H](C(=O)O)c4cc(O)cc(O)c4-c4cc3ccc4O)[C@H](O)c3ccc(c(Cl)c3)Oc3cc2cc(c3O[C@@H]2O[C@H](CO)[C@@H](O)[C@H](O)[C@H]2O[C@H]2C[C@](C)(N)[C@H](O)[C@H](C)O2)Oc2ccc(cc2Cl)[C@H]1O [VANCOMYCIN] |  |  |  | 0.38 (≈ 0.262 µM) | 0.25 (≈ 0.173 µM) |  | 0.25 (≈ 0.173 µM) |  | 0.75 (≈ 0.518 µM) | 0.25 (≈ 0.173 µM) |  | 0.38 (≈ 0.262 µM)
10 | CCCCCCCCCCCCCCCCCCCCCCC(=O)NC(C)(CCC(=O)O)CCC(=O)O |  |  | 3.6 (≈ 6.85 µM) | 3.6 (≈ 6.85 µM) | 1.7 (≈ 3.23 µM) | 9 | 3.6 (≈ 6.85 µM) | 3.6 (≈ 6.85 µM) | 3.6 (≈ 6.85 µM) | 2.2 (≈ 4.18 µM) | 7.8 | 3.6 (≈ 6.85 µM)
11 | CCCCCCCCCCCCCCCCCCCOC(=O)NC(C)(CCC(=O)O)CCC(=O)O |  |  | 1.7 (≈ 3.4 µM) | 2.2 (≈ 4.4 µM) | 2.2 (≈ 4.4 µM) | 9 |  | 2.2 (≈ 4.4 µM) | 2.2 (≈ 4.4 µM) | 2.2 (≈ 4.4 µM) | 16 | 2.2 (≈ 4.4 µM)
12 | CCCCCCCCCCCCCCCCCCCCCOC(=O)NC(C)(CCC(=O)O)CCC(=O)O |  |  | 3.4 (≈ 6.44 µM) | 4.5 (≈ 8.53 µM) | 2.2 (≈ 4.17 µM) | 9 |  | 4.5 (≈ 8.53 µM) | 2.2 (≈ 4.17 µM) | 3.4 (≈ 6.44 µM) | 16 | 3.4 (≈ 6.44 µM)
13 | CCCCCCCCCCCCCCCCCCCCCNC(=O)NC(CCC(=O)O)(CCC(=O)O)CCC(=O)O |  |  | 7 (≈ 12 µM) | 11 (≈ 18.8 µM) | 4.5 (≈ 7.69 µM) | 9 | 14 (≈ 23.9 µM) | 7 (≈ 12 µM) | 28 (≈ 47.9 µM) | 54 (≈ 92.3 µM) | 31 | 11 (≈ 18.8 µM)
14 | CCCCCCCCCCCCCCCCCCCCCCCNC(=O)NC(CCC(=O)O)(CCC(=O)O)CCC(=O)O |  |  | 14 (≈ 22.8 µM) | 11 (≈ 17.9 µM) | 6.8 (≈ 11.1 µM) |  | 14 (≈ 22.8 µM) | 11 (≈ 17.9 µM) | 43 (≈ 70.2 µM) | 54 (≈ 88.1 µM) | 31 | 7 (≈ 11.4 µM)
15 | CCCCCCCCCCCCCCCCCC(=O)O [STEARIC ACID] | > 250 |  |  |  |  |  |  |  |  |  |  | 
16 | CCCCCCCCCCCCCC(=O)O [MYRISTIC ACID] | 250 (≈ 1090 µM) | 250 (≈ 1090 µM) |  |  |  |  |  |  |  |  |  | 
